# Source: ChEMBL document CHEMBL4699414, “Hit-to-lead optimization of novel benzimidazole phenylacetamides as broad spectrum trypanosomacides” (RSC Med Chem, 2020)
# Assays:
# [1] = Cytotoxicity against human HEK293 cells assessed as reduction in cell viability measured after 48 hrs by resazurin assay; type: cell-based
# Procedure, shortened: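 HEK293 cells from ATCC; Alamar Blue viability read-out run per earlier method.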
# Trypanosoma cruzi = assay: Antitrypanosomal activity against Trypanosoma cruzi infected in rat H9c2 infected with trypomastigotes from parasite-infected monkey LLC-MK2 cells measured after 72 hrs by DRAQ5 DNA dye based microscopic imaging analysis; type: functional, organism-based; settings: H9c2, 72 h
# [2] = Cytotoxicity against rat H9c2 cells assessed as reduction in cell viability; type: cell-based
# [3] = Cytotoxicity against human HepG2 cells assessed as reduction in cell viability measured after 48 hrs by CellTiter-Glo assay; type: cell-based
# Procedure, shortened: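 HepG2 human hepatoma cells from GSK Biological Reagents and Assay Development (Stevenage, UK); viability read-out per earlier method.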
# [4] = Lipophilicity, logP of the compound; type: physicochemical; settings: octanol/water
# [5] = system: Trypanosoma brucei brucei; assay: Antitrypanosomal activity against Trypanosoma brucei brucei Lister 427 assessed as parasite growth inhibition measured after 48 hrs by alamar blue assay; settings: Lister 427, 48 h
smiles,measurement,setting,value
O=C(Cc1ccc(Cl)cc1)Nc1nc2ccccc2[nH]1,CC50 at 48 h,[1],> 83 µM
same,IC50,Trypanosoma cruzi,50 µM
same,CC50,[2],> 50 µM
same,CC50 at 48 h,[3],> 50 µM
same,logP,[4],3.6
CCn1c(NC(=O)Cc2ccc(Cl)cc2)nc2ccccc21,CC50 at 48 h,[1],> 83 µM
same,IC50,Trypanosoma cruzi,2.5 µM
same,CC50,[2],40 µM
same,CC50 at 48 h,[3],> 50 µM
same,logP,[4],4.2
same,IC50,[5],3.1 µM
Cn1c(NC(=O)Cc2ccc(Cl)cc2)nc2ccccc21,CC50 at 48 h,[1],> 83 µM
same,IC50,Trypanosoma cruzi,3.2 µM
same,CC50,[2],> 50 µM
same,CC50 at 48 h,[3],> 50 µM
same,logP,[4],3.8
same,IC50,[5],3.8 µM
CCCCCCCCC(=O)Nc1nc2ccccc2n1CCC,CC50 at 48 h,[1],> 83 µM
same,IC50,Trypanosoma cruzi,2.5 µM
same,CC50,[2],20 µM
same,CC50 at 48 h,[3],> 50 µM
same,logP,[4],5.7
same,IC50,[5],7.3 µM
CCCn1c(NC(=O)Cc2ccc3ccccc3c2)nc2ccccc21,CC50 at 48 h,[1],> 83 µM
same,IC50,Trypanosoma cruzi,1.3 µM
same,CC50,[2],> 50 µM
same,CC50 at 48 h,[3],25 µM
same,logP,[4],5.1
same,IC50,[5],5.5 µM
CCCn1c(NC(=O)Cc2ccccc2OC)nc2ccccc21,CC50 at 48 h,[1],> 83 µM
same,IC50,Trypanosoma cruzi,6.3 µM
same,CC50,[2],13 µM
same,CC50 at 48 h,[3],> 50 µM
same,logP,[4],4
same,IC50,[5],> 83 µM
CCCn1c(NC(=O)Cc2ccccc2C)nc2ccccc21,CC50 at 48 h,[1],> 83 µM
same,IC50,Trypanosoma cruzi,2.5 µM
same,CC50,[2],> 50 µM
same,CC50 at 48 h,[3],> 50 µM
same,logP,[4],4.6
same,IC50,[5],2.6 µM
CCCn1c(NC(=O)Cc2cccc(Cl)c2)nc2ccccc21,CC50 at 48 h,[1],15 µM
same,IC50,Trypanosoma cruzi,1.6 µM
same,CC50,[2],> 50 µM
same,CC50 at 48 h,[3],> 50 µM
same,logP,[4],4.7
same,IC50,[5],3.6 µM
CCCn1c(NC(=O)Cc2cccc(C)c2)nc2ccccc21,CC50 at 48 h,[1],15 µM
same,IC50,Trypanosoma cruzi,2 µM
same,CC50,[2],> 50 µM
same,CC50 at 48 h,[3],> 50 µM
same,logP,[4],4.6
same,IC50,[5],3.6 µM
CCCn1c(NC(=O)Cc2ccccc2Br)nc2ccccc21,CC50 at 48 h,[1],> 83 µM
same,IC50,Trypanosoma cruzi,1.6 µM
same,CC50,[2],> 50 µM
same,CC50 at 48 h,[3],20 µM
same,logP,[4],4.9
same,IC50,[5],2 µM
CCCn1c(NC(=O)Cc2ccc(C(F)(F)F)cc2)nc2ccccc21,CC50 at 48 h,[1],> 83 µM
same,IC50,Trypanosoma cruzi,1 µM
same,CC50,[2],> 50 µM
same,CC50 at 48 h,[3],> 50 µM
same,logP,[4],5
same,IC50,[5],4.5 µM
CCCn1c(NC(=O)Cc2cccc(F)c2)nc2ccccc21,CC50 at 48 h,[1],> 83 µM
same,IC50,Trypanosoma cruzi,2 µM
same,CC50,[2],> 50 µM
same,CC50 at 48 h,[3],> 50 µM
same,logP,[4],4.3
same,IC50,[5],3.2 µM
CCCn1c(NC(=O)Cc2ccc(Br)cc2)nc2ccccc21,CC50 at 48 h,[1],> 83 µM
same,IC50,Trypanosoma cruzi,2 µM
same,CC50,[2],> 50 µM
same,CC50 at 48 h,[3],> 50 µM
same,logP,[4],4.9
same,IC50,[5],5 µM
CCCn1c(NC(=O)Cc2ccc(Cl)cc2)nc2cc(Br)ccc21,CC50 at 48 h,[1],> 83 µM
same,IC50,Trypanosoma cruzi,0.79 µM
same,CC50,[2],> 50 µM
same,logP,[4],5.5
same,IC50,[5],16 µM
CCCn1c(NC(=O)Cc2ccc(OC)cc2)nc2ccccc21,CC50 at 48 h,[1],> 83 µM
same,IC50,Trypanosoma cruzi,3.2 µM
same,CC50,[2],> 50 µM
same,CC50 at 48 h,[3],> 50 µM
same,logP,[4],4
same,IC50,[5],5.2 µM
CCCn1c(NC(=O)Cc2ccc(OC(C)=O)cc2)nc2ccccc21,CC50 at 48 h,[1],> 83 µM
same,IC50,Trypanosoma cruzi,32 µM
same,CC50,[2],> 50 µM
same,CC50 at 48 h,[3],> 50 µM
same,logP,[4],3.7
same,IC50,[5],14 µM
CCCn1c(NC(=O)Cc2ccc(-c3ccccc3)cc2)nc2ccccc21,CC50 at 48 h,[1],> 83 µM
same,IC50,Trypanosoma cruzi,1 µM
same,CC50,[2],> 50 µM
same,CC50 at 48 h,[3],> 50 µM
same,logP,[4],5.8
same,IC50,[5],3.4 µM
CCCn1c(NC(=O)Cc2ccc(Cl)cc2)nc2ccc(C)cc21,CC50 at 48 h,[1],> 83 µM
same,logP,[4],5.2
same,IC50,[5],15 µM
CCCn1c(NC(=O)Cc2ccc(Cl)cc2)nc2cccc(Br)c21,CC50 at 48 h,[1],> 83 µM
same,logP,[4],5.5
same,IC50,[5],2.8 µM
CCCn1c(NC(=O)Cc2ccccc2F)nc2ccccc21,CC50 at 48 h,[1],> 83 µM
same,IC50,Trypanosoma cruzi,3.2 µM
same,CC50,[2],> 50 µM
same,CC50 at 48 h,[3],> 50 µM
same,logP,[4],4.3
same,IC50,[5],3.6 µM
CCCc1c(NC(=O)Cc2ccc(Cl)cc2)ncc2ccccc12,IC50,Trypanosoma cruzi,0.5 µM
same,CC50,[2],3.2 µM
same,CC50 at 48 h,[3],7.94 µM
same,logP,[4],5.4
CCCn1c(NC(=O)Cc2cccc3ccccc23)nc2ccccc21,CC50 at 48 h,[1],10 µM
same,IC50,Trypanosoma cruzi,1 µM
same,CC50,[2],> 50 µM
same,CC50 at 48 h,[3],20 µM
same,logP,[4],5.1
same,IC50,[5],2.6 µM
CCCn1c(NC(=O)Cc2ccc(OC(F)(F)F)cc2)nc2ccccc21,CC50 at 48 h,[1],> 83 µM
same,IC50,Trypanosoma cruzi,1 µM
same,CC50,[2],10 µM
same,CC50 at 48 h,[3],> 50 µM
same,logP,[4],5.6
same,IC50,[5],3.2 µM
CCCn1c(NC(=O)Cc2ccc(F)cc2)nc2ccccc21,CC50 at 48 h,[1],> 83 µM
same,IC50,Trypanosoma cruzi,2.5 µM
same,CC50,[2],> 50 µM
same,CC50 at 48 h,[3],> 50 µM
same,logP,[4],4.3
same,IC50,[5],2.5 µM
CCCn1c(NC(=O)Cc2ccccc2Cl)nc2ccccc21,CC50 at 48 h,[1],14 µM
same,IC50,Trypanosoma cruzi,2 µM
same,CC50,[2],25 µM
same,CC50 at 48 h,[3],25 µM
same,logP,[4],4.7
same,IC50,[5],2.3 µM
CCCCC(=O)Nc1nc2ccccc2n1CCC,CC50 at 48 h,[1],2.6 µM
same,IC50,Trypanosoma cruzi,13 µM
same,CC50,[2],25 µM
same,CC50 at 48 h,[3],> 50 µM
same,logP,[4],3.9
same,IC50,[5],11 µM
CCCn1c(NC(=O)Cc2cccc(Br)c2)nc2ccccc21,CC50 at 48 h,[1],> 83 µM
same,IC50,Trypanosoma cruzi,1 µM
same,CC50,[2],> 50 µM
same,CC50 at 48 h,[3],> 50 µM
same,logP,[4],4.9
same,IC50,[5],2.9 µM
CCCn1c(NC(=O)Cc2ccc(O)cc2)nc2ccccc21,CC50 at 48 h,[1],> 83 µM
same,IC50,Trypanosoma cruzi,40 µM
same,CC50,[2],> 50 µM
same,CC50 at 48 h,[3],> 50 µM
same,logP,[4],3.8
same,IC50,[5],> 83 µM
CCCn1c(NC(=O)Cc2ccccc2)nc2ccccc21,CC50 at 48 h,[1],> 83 µM
same,IC50,Trypanosoma cruzi,4 µM
same,CC50,[2],> 50 µM
same,CC50 at 48 h,[3],> 50 µM
same,logP,[4],4.1
same,IC50,[5],4.1 µM
CCCn1c(NC(=O)Cc2ccc(Cl)nc2)nc2ccccc21,CC50 at 48 h,[1],> 83 µM
same,IC50,Trypanosoma cruzi,7.9 µM
same,CC50,[2],> 50 µM
same,CC50 at 48 h,[3],> 50 µM
same,logP,[4],3.7
same,IC50,[5],> 83 µM
CCCCn1c(NC(=O)Cc2ccc(Cl)cc2)nc2ccccc21,CC50 at 48 h,[1],> 83 µM
same,IC50,Trypanosoma cruzi,1.6 µM
same,CC50,[2],13 µM
same,CC50 at 48 h,[3],> 50 µM
same,logP,[4],5.2
same,IC50,[5],4.4 µM
CCCn1c(NC(=O)Cc2cccc(OC)c2)nc2ccccc21,CC50 at 48 h,[1],> 83 µM
same,IC50,Trypanosoma cruzi,4 µM
same,CC50,[2],> 50 µM
same,CC50 at 48 h,[3],> 50 µM
same,logP,[4],4
same,IC50,[5],4.3 µM
O=C(Cn1ccnc1[N+](=O)[O-])NCc1ccccc1 [BENZNIDAZOLE],IC50,Trypanosoma cruzi,1.58 µM
same,CC50,[2],31.6 µM
N=C(N)c1ccc(/N=N/Nc2ccc(C(=N)N)cc2)cc1 [DIMINAZENE DIACETURATE],CC50 at 48 h,[1],38.5 µM
same,IC50,[5],0.087 µM
N=C(N)c1ccc(OCCCCCOc2ccc(C(=N)N)cc2)cc1 [PENTAMIDINE],CC50 at 48 h,[1],0.67 µM
same,IC50,[5],0.014 µM
COc1ccc(C[C@H](N)C(=O)N[C@H]2[C@@H](O)[C@H](n3cnc4c(N(C)C)ncnc43)O[C@@H]2CO)cc1 [PUROMYCIN],CC50 at 48 h,[1],0.23 µM
same,IC50,[5],0.038 µM
